# Experimental data reported in ChEMBL document CHEMBL3525963, “Tissue distribution and elimination of [14C]apixaban in rats” (Drug Metab Dispos, 2011).
# Assays:
# Settings in all cases: in vivo
# Lung [1] = test: Biodistribution in pregnant Sprague-Dawley rat lung at 5 mg/kg, po administered as single dose measured after 24 hrs; assay type: ADME, organism-based; design: dose 5 mg/kg, dosed compound name [14C]-apixaban, route oral
# Liver = test: Biodistribution in female Sprague-Dawley rat liver at 5 mg/kg, po administered as single dose measured after 72 hrs; assay type: ADME, organism-based; design: dose 5 mg/kg, dosed compound name [14C]-apixaban, route oral
# Outline: (§1)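 Quantitative whole-body autoradiography was run after a single 5 mg/kg (100 μCi/kg) oral gavage to fasted female or pregnant SD rats, one rat per time point. Carcasses were frozen in hexane/dry ice, and 40 µm sagittal sections were dried at −20°C for at least 48 h. Sections were exposed to a phosphor plate alongside [14C]glucose standards (0.001–6.5 µCi/g). Results are µg eq/g, with LLOQ 0.037 µg eq/g.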
# Rattus norvegicus [2] = test: Biodistribution in fetal blood of pregnant Sprague-Dawley rat at 5 mg/kg, po administered as single dose measured after 0.5 hrs; assay type: ADME, organism-based; design: dose 5 mg/kg, dosed compound name [14C]-apixaban, route oral
# Outline: (§2)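 Pregnant rats, 270-319 g and fasted overnight, received [14C]apixaban by oral gavage at 100 μCi/kg in 0.5% Tween 80/Labrafil. One dam per time point was euthanized and frozen in hexane/dry ice. Fetal tissue radioactivity was measured by QWBA on 40 µm sagittal sections calibrated with [14C]glucose standards. Values are in µg eq/g, with LLOQ 0.037 μg eq/g.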
# Heart [3] = test: Biodistribution in male Sprague-Dawley rat heart at 5 mg/kg, po administered as single dose measured after 24 hrs; assay type: ADME, organism-based; design: dose 5 mg/kg, dosed compound name [14C]-apixaban, route oral
# Outline: (§3)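 Fasted male SD rats (225-252 g) each received one oral gavage dose of [14C]apixaban, 5 mg/kg (100 μCi/kg), in 0.5% Tween 80/Labrafil vehicle. One rat was killed per time point, from 0.5 to 168 h. Frozen carcasses were cut into 40 µm sagittal whole-body sections and read by QWBA phosphor imaging against [14C]glucose calibrants. Results are in µg apixaban eq/g; BLQ <0.037 µg eq/g.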
# Thymus = test: Biodistribution in pregnant Sprague-Dawley rat thymus at 5 mg/kg, po administered as single dose measured after 1 hr; assay type: ADME, organism-based; design: dose 5 mg/kg, dosed compound name [14C]-apixaban, route oral
# Rattus norvegicus [4] = test: Biodistribution in female Sprague-Dawley rat kidney cortex at 5 mg/kg, po administered as single dose measured after 8 hrs; assay type: ADME, organism-based; design: dose 5 mg/kg, dosed compound name [14C]-apixaban, route oral
# Outline: (§4)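 [14C]apixaban (20 μCi/mL in dosing solution) in 0.5% Tween 80 in Labrafil given by oral gavage to fasted female rats, 206-213 g, at 100 μCi/kg. One rat per time point was euthanized and snap-frozen. Sagittal 40 µm whole-body sections were read by QWBA phosphor imaging against [14C]glucose standards. Results are in µg eq apixaban/g, with LLOQ 0.037 μg eq/g.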
# Harderian gland [5] = test: Biodistribution in female Sprague-Dawley rat harderian gland at 5 mg/kg, po administered as single dose measured after 1 hr; assay type: ADME, organism-based; design: dose 5 mg/kg, dosed compound name [14C]-apixaban, route oral
# Outline: (§5)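 [¹⁴C]Apixaban given by oral gavage at 5 mg/kg (100 μCi/kg) in 0.5% Tween 80 in Labrafil (1.0 mg/mL dosing solution) to rats fasted overnight through 4 h post-dose. One rat per time point; carcass frozen in hexane/dry ice. Quantitative whole-body autoradiography used 40 µm sagittal sections and a phosphor imaging plate calibrated with [¹⁴C]glucose standards (0.001–6.5 μCi/g). Read-out in µg eq apixaban/g; LLOQ 0.037 μg eq/g.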
# Rattus norvegicus [6] = test: Biodistribution in pregnant Sprague-Dawley rat pituitary gland at 5 mg/kg, po administered as single dose measured after 8 hrs; assay type: ADME, organism-based; design: dose 5 mg/kg, dosed compound name [14C]-apixaban, route oral
# Plasma = test: AUC (0 to t) in lactating Sprague-Dawley rat plasma at 5 mg/kg, po administered as single dose; assay type: ADME, organism-based; design: dose 5 mg/kg, dosed compound name [14C]-apixaban, route oral
# Outline: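 Fasted lactating SD rats received 5 mg/kg [14C]apixaban orally (formulation 5.0 mg/mL, 20 μCi/mL). Oxytocin was injected subcutaneously 15 min before collection, and 1 mL milk was taken under anesthesia by milking machine. Sampling was predose and at 0.5–24 h, 3 rats per time point. Plasma was obtained at 1300g for 10 min. Duplicate 50–100 µL aliquots were counted by LSC for 10 min. AUC was calculated in WinNonlin.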
# Rattus norvegicus [7] = test: Biodistribution in female Sprague-Dawley rat kidney cortex at 5 mg/kg, po administered as single dose measured after 4 hrs; assay type: ADME, organism-based; design: dose 5 mg/kg, dosed compound name [14C]-apixaban, route oral; outline: as §4
# Spleen [8] = test: Biodistribution in female Sprague-Dawley rat spleen at 5 mg/kg, po administered as single dose measured after 0.5 hrs; assay type: ADME, organism-based; design: dose 5 mg/kg, dosed compound name [14C]-apixaban, route oral; outline: as §5
# [9] = Drug excretion in Sprague-Dawley rat urine at 30 mg/kg, po administered as single dose after 0 to 168 hrs
# Pancreas = test: Biodistribution in male Sprague-Dawley rat pancreas at 5 mg/kg, po administered as single dose measured after 4 hrs; assay type: ADME, organism-based; design: dose 5 mg/kg, dosed compound name [14C]-apixaban, route oral
# Outline: (§6)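 [14C]apixaban (1.0 mg/mL, 20 μCi/mL) in 0.5% Tween 80 in Labrafil, given by oral gavage at 100 μCi/kg to male rats (225-252 g) fasted overnight through 4 h post-dose. One rat per time point. Carcasses frozen in hexane/dry ice and cut into 40 µm sagittal sections. QWBA read on phosphor plates against [14C]glucose standards, reported as µg eq/g. LLOQ 0.037 µg eq/g.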
# Rattus norvegicus [10] = test: Biodistribution in male Sprague-Dawley rat bone marrow at 5 mg/kg, po administered as single dose measured after 24 hrs; assay type: ADME, organism-based; design: dose 5 mg/kg, dosed compound name [14C]-apixaban, route oral; outline: as §3
# Brain = test: Biodistribution in female Sprague-Dawley rat brain at 5 mg/kg, po administered as single dose measured after 4 hrs; assay type: ADME, organism-based; design: dose 5 mg/kg, dosed compound name [14C]-apixaban, route oral
# Outline: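 [14C]Apixaban (1.0 mg/mL, 20 μCi/mL in 0.5% Tween 80 in Labrafil) given as a single oral gavage of 5 mg/kg (100 μCi/kg) to fasted female SD rats, one rat per time point. Carcasses were frozen in hexane/dry ice and cut into 40 µm sagittal sections for QWBA against [14C]glucose standards. Brain radioactivity is reported as µg eq/g, with LLOQ 0.037 µg eq/g.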
# Lung [11] = test: Biodistribution in pregnant Sprague-Dawley rat lung at 5 mg/kg, po administered as single dose measured after 48 hrs; assay type: ADME, organism-based; design: dose 5 mg/kg, dosed compound name [14C]-apixaban, route oral
# Outline: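 Pregnant SD rats (270-319 g) were fasted overnight and given one oral gavage of 5 mg/kg (100 μCi/kg) in 0.5% Tween 80 in Labrafil. One rat was euthanized per time point (0.5, 1, 4, 8, 24, 48 h) and the carcass frozen. 40 µm sagittal sections were phosphor-imaged against [14C]glucose standards and results reported as µg eq/g; LLOQ 0.037 µg eq/g.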
# Harderian gland [12] = test: Biodistribution in female Sprague-Dawley rat harderian gland at 5 mg/kg, po administered as single dose measured after 8 hrs; assay type: ADME, organism-based; design: dose 5 mg/kg, dosed compound name [14C]-apixaban, route oral; outline: as §5
# Rattus norvegicus [13] = test: Biodistribution in pregnant Sprague-Dawley rat brown fat at 5 mg/kg, po administered as single dose measured after 8 hrs; assay type: ADME, organism-based, Brown adipose tissue; design: dose 5 mg/kg, dosed compound name [14C]-apixaban, route oral
# Blood = test: Biodistribution in male Sprague-Dawley rat blood at 5 mg/kg, po administered as single dose measured after 24 hrs; assay type: ADME, organism-based; design: dose 5 mg/kg, dosed compound name [14C]-apixaban, route oral; outline: as §3
# Rattus norvegicus [14] = test: Biodistribution in fetal kidney of pregnant Sprague-Dawley rat at 5 mg/kg, po administered as single dose measured after 48 hrs; assay type: ADME, organism-based; design: dose 5 mg/kg, dosed compound name [14C]-apixaban, route oral; outline: as §1
# Heart [15] = test: Biodistribution in female Sprague-Dawley rat heart at 5 mg/kg, po administered as single dose measured after 0.5 hrs; assay type: ADME, organism-based; design: dose 5 mg/kg, dosed compound name [14C]-apixaban, route oral; outline: as §5
# Rattus norvegicus [16] = test: Biodistribution in fetal blood of pregnant Sprague-Dawley rat at 5 mg/kg, po administered as single dose measured after 4 hrs; assay type: ADME, organism-based; design: dose 5 mg/kg, dosed compound name [14C]-apixaban, route oral; outline: as §2
# Spleen [17] = test: Biodistribution in male Sprague-Dawley rat spleen at 5 mg/kg, po administered as single dose measured after 1 hr; assay type: ADME, organism-based; design: dose 5 mg/kg, dosed compound name [14C]-apixaban, route oral; outline: as §6
smiles,measurement,setting,value
COc1ccc(-n2nc(C(N)=O)c3c2C(=O)N(c2ccc(N4CCCC[14C]4=O)cc2)CC3)cc1,Radiolabel recovery,Lung [1],< 0.037 ugequiv/g
same,Radiolabel recovery,Liver,Not detected assumed BLQ
same,Radiolabel recovery,Rattus norvegicus [2],0.27 ugequiv/g
same,Radiolabel recovery,Heart [3],Not detected assumed BLQ
same,Radiolabel recovery,Thymus,0.58 ugequiv/g
same,Radiolabel recovery,Rattus norvegicus [4],0.42 ugequiv/g
same,Radiolabel recovery,Harderian gland [5],0.64 ugequiv/g
same,Radiolabel recovery,Rattus norvegicus [6],0.19 ugequiv/g
same,AUCt,Plasma,3420 ngequiv.hr/g
same,Radiolabel recovery,Rattus norvegicus [7],1.21 ugequiv/g
same,Radiolabel recovery,Spleen [8],0.29 ugequiv/g
same,Radiolabel recovery,[9],14%
same,Radiolabel recovery,Pancreas,0.55 ugequiv/g
same,Radiolabel recovery,Rattus norvegicus [10],Not sampled as not visualised in autoradiograph
same,Radiolabel recovery,Brain,< 0.037 ugequiv/g
same,Radiolabel recovery,Lung [11],Not detected assumed BLQ
same,Radiolabel recovery,Harderian gland [12],0.22 ugequiv/g
same,Radiolabel recovery,Rattus norvegicus [13],0.06 ugequiv/g
same,Radiolabel recovery,Blood,Not sampled as not visualised in autoradiograph
same,Radiolabel recovery,Rattus norvegicus [14],Not sampled as not visualised in autoradiograph
same,Radiolabel recovery,Heart [15],0.37 ugequiv/g
same,Radiolabel recovery,Rattus norvegicus [16],0.51 ugequiv/g
same,Radiolabel recovery,Spleen [17],0.32 ugequiv/g
